An excerpt weighted towards active compounds, which were near 1.7% of everything screened.
M5 ag: CHRM5 agonism in calcium assay | hit rate 0.19% among 360,000 | activation, % at 3 µM | CHO-K1 hM5 cells, Fluo-8 calcium fluorescence; 0% DMSO wells, 100% maximal acetylcholine response | P08912;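 active means activation above the run's mean over test compounds plus 3 SD, cut at about 23% in these data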;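 further: signal is peak over basal fluorescence ratio across the kinetic read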
Target sequence (P08912 whole entry, looked up): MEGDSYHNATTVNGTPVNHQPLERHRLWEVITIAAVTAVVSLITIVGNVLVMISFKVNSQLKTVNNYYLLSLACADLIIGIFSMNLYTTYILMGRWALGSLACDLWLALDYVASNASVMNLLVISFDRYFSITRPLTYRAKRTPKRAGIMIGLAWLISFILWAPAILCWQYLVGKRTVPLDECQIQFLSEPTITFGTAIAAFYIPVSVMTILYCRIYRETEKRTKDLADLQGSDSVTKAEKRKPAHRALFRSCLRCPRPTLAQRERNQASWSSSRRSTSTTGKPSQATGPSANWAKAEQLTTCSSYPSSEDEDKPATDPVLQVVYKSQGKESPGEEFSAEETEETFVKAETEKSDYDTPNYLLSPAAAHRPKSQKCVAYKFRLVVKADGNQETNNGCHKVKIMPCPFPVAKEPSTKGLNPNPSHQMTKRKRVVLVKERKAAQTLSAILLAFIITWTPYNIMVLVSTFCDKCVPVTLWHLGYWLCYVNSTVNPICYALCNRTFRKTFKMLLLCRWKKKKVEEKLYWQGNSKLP
M1 ag parental: counter-screen for M1 agonists: effect in parental CHO-K1 cells; hit rate 0.48% among 360,000; Fluo-8 calcium fluorescence; scaled to maximal ATP response, vehicle zero; activation, % at 3 µM; in the data active means activation above about 15%;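 further: untransfected CHO-K1 host cells lacking M1 receptor as counterscreen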
CHRM5 antagonist: blocks acetylcholine activation of human M5 receptor. AID 624040. CHO-hM5 cells, Fluo-8 calcium fluorescence, ACh EC80. inhibition, % at 3 µM. hit rate 0.59% among 360,000. P08912;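 active means inhibition above a per-plate cutoff, the mean of that plate's test compounds plus 3 SD, cut at about 27% in these data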;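 further: 0% = acetylcholine EC80 with DMSO and 100% = DMSO without agonist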
CHO-K1 Ca PAM: M1 PAM counterscreen hit in parental CHO-K1 cells. ATP EC20, Fluo-8 calcium fluorescence; 0% at ATP EC20, 100% at ATP max. activation, % at 3 µM. hit rate 0.02% among 360,000;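 active means activation above the run cutoff, the mean activation of all test compounds plus 3 SD, cut at about 40% in these data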;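 further: peak over basal fluorescence ratio in a 140 s read after ATP addition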
CHO-K1 Ca antag: nonselective inhibitor or artifact in parental CHO-K1 cells | AID 602250 | ATP-induced calcium, Fluo-8 fluorescence | hit rate 0.6% among 360,000 | inhibition, % at 3 µM;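 active means inhibition above a per-plate cutoff, the plate's mean sample inhibition plus 3 SD, cut at about 24% in these data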;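 further: 0% = DMSO plus EC80 ATP and 100% = DMSO alone without ATP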
CHRM5 PAM: potentiates acetylcholine response at human M5 receptor. P08912. CHO-K1 hM5, Fluo-8 calcium, ACh EC20 PAM; 0% = ACh EC20, 100% = ACh EC100. activation, % at 3 µM. hit rate 0.3% among 360,000. AID 624038;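 active means activation above the run cutoff, the mean activation of all test compounds plus 3 SD, cut at about 18% in these data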
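Measured by: Fluo-8 calcium fluorescence; material: human M5 receptor in CHO-K1 cells; schedule: Post-acetylcholine fluorescence recording 140 s; benchmarks: low control EC20 acetylcholine (0%), high control EC100 acetylcholine (100%); read-out: Max/basal fluorescence ratio as % of EC20–EC100 ACh window; compound: single dose, 3 µM nominal final test concentration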
An asterisk follows results filed as active.

SMILES	M5 ag	M1 ag parental	CHRM5 antagonist	CHO-K1 Ca PAM	CHO-K1 Ca antag	CHRM5 PAM
O=C(CC1CCC1)Nc1cccc2c([N+](=O)[O-])cccc12	-7	0	28*	-17	21	-11
Cc1ccc(N(Cc2cc3cccc(C)c3[nH]c2=O)S(=O)(=O)c2ccccc2)c(C)c1	-6	2	28*	-12	-7	-12
O=C(Nc1ccc2c(c1)OCO2)Nc1ccc2c(c1)OCO2	-4	1	5	-4	8	-7
O=C1NC(=S)NC1=Cc1ccc(Cl)cc1Cl	5	0	6	-14	26*	2
COc1ccccc1C1CCN(Cc2cccc(C(=O)N3CCC(O)CC3)c2)CC1	-7	0	18	-5	2	-13
Cc1ccc(/C=C2/NC(=O)N(Cc3ccccc3)C2=O)s1	2	2	-2	-8	27*	-12
FC(F)(F)c1cccc(NC(=S)Nc2ccc(Cl)c(Cl)c2)c1	8	5	6	1	4	-6
CCOc1ccc(-c2c(=O)n(OCc3ccc([N+](=O)[O-])cc3)c3ccccc3[n+]2[O-])c(OCC)c1	2	20*	-3	14	5	8
CCSc1ccc2c(c1)N(CCCN1CCN(C)CC1)c1ccccc1S2	1	3	15	14	7	-16
CCN(CC)CCCCN1c2ccccc2Sc2ccccc21	-4	13	88*	-7	-3	-22
CN1CCN(C(=O)c2cc3c(c(-c4cccc(-c5cccnc5)c4)n2)[C@H](CCO)N(C(=O)CC2CC2)C3)CC1	-1	0	-3	10	-20	6
CN(CC(=O)Nc1ccc2c(c1)OCO2)CC(=O)Nc1ccc(F)c(F)c1F	1	1	1	19	-11	-5
CCC(=O)NC(c1ccccc1Cl)c1c(O)ccc2ccccc12 (stereo unspecified)	-6	2	8	22	-15	-3
CC(C)Oc1ccc(CN2CCC2(C)C(=O)Nc2ccc3c(c2)OCO3)cc1 (stereo unspecified)	-2	0	7	21	-6	-6
CCOC(=O)C1=NS(=O)(=O)NC(C)=C1	1	1	-1	17	-11	0
Clc1ccccc1CN(Cc1ccccc1)c1ncnc2nc[nH]c12	-7	2	-4	16	3	2
CCn1c(SC(C)C)nnc1-c1cc(-c2ccccc2)sc1N	-2	0	1	-9	28*	-8
CC(Oc1ccccc1)C(=O)N=C1SC2CS(=O)(=O)CC2N1c1ccccc1 (stereo unspecified)	-1	1	-17	-19	-8	-1
CCOC(=O)C1CCN(c2ncnc3c(C)csc23)CC1	6	15*	20	-26	17	-32
CCOC(=O)C1=CCN(S(=O)(=O)c2ccc(C)cc2)C1c1cccc(Br)c1 (stereo unspecified)	-3	0	0	-9	29*	-9
CCCCN(C(=O)CSc1nnnn1-c1ccccc1OC)C1CCS(=O)(=O)C1 (stereo unspecified)	-5	0	0	13	-15	2
O=C(CCCCCN1C(=O)CCC1=O)Nc1ccc(Br)cc1F	-1	0	-3	-8	-1	-1
O=C(N/C(=C/c1cccc([N+](=O)[O-])c1)C(=O)N1CCOCC1)c1ccc(Br)cc1	-1	1	-3	15	-7	-2
COc1cc(NC(=O)c2ccno2)cc(C(=O)Nc2cccc(C(F)(F)F)c2)c1	10	17*	23	-14	12	-38
CCOC(=O)CN1N=C(/C=C/c2ccc(OCC)cc2)CCC1=O	-3	11	5	11	6	-2
SMILES	M5 ag	M1 ag parental	CHRM5 antagonist	CHO-K1 Ca PAM	CHO-K1 Ca antag	CHRM5 PAM
O=C(Cn1c2ccccc2c(=O)c2cc([N+](=O)[O-])ccc21)Nc1ccccc1Cl	0	15*	-17	21	0	9
CC1CCC2(CC1)NC(=O)N(CC(=O)NCc1ccc3c(c1)OCO3)C2=O (stereo unspecified)	-9	0	31*	13	-7	-14
Cc1ccc(CNC(=O)[C@@H](NC(=O)C2CCN(C(=O)[C@@H]3CCCN3)CC2)C(C)C)cc1	0	0	8	14	1	1
S=c1[nH]nc(CN2CCCC2)n1Cc1ccccc1	-18	-1	9	-13	34*	-7
CCC1CCCCN1C(=O)c1cc(COc2ccc3ncccc3c2)on1 (stereo unspecified)	7	16*	41*	-7	27*	-29
C=CCn1c(-c2ccc(S(=O)(=O)N3CCOCC3)cc2)csc1=Nc1ccccc1	4	6	7	17	8	-10
Cc1cccc(NC(c2ccc(O)cc2)c2ccc3ccc(C)nc3c2O)n1 (stereo unspecified)	0	0	-4	-8	25*	3
O=C(c1cccc(C(F)(F)F)c1)C1CCCN(Cc2ccc(OCCO)cc2)C1 (stereo unspecified)	-8	23*	23	0	7	-12
COC(=O)C1C2C=CC3(CN(Cc4cccs4)C(=O)C13)O2 (stereo unspecified)	2	0	-12	-5	7	21*
COc1ccc(N2C[C@H](C)[C@@H](CC(=O)Nc3ccc(Br)cc3)C2=O)cc1	6	4	-3	-13	25*	0
CCC(C)(C(=O)NC1CCCC1)N(Cc1cccs1)C(=O)c1ccc2c(c1)OCO2 (stereo unspecified)	-7	16*	4	19	3	-15
COc1ccc2nc(NC(=O)CN3CCN(C)CC3)sc2c1	-3	1	-10	19	0	7
Cc1ccc(C(=O)Cn2c(C)cc(C)c(C#N)c2=O)cc1	5	0	-8	19	-8	29*
CCOc1ccc(CCNC(=O)Cn2ccc3ccccc3c2=O)cc1OCC	0	0	0	7	2	20*
O=c1[nH]cnc2c1C(c1ccccc1[N+](=O)[O-])c1c(nc[nH]c1=O)O2	0	0	-13	10	0	21*
CCCCN1C(=O)Cc2c1nc(N)c1c(N)nc(N(CCC)CCC)c(C#N)c21	-4	0	5	-9	25*	-8
CC(=O)NC(CC(=O)OCC(=O)N1CCN(S(=O)(=O)c2ccc(Cl)cc2)CC1)c1ccccc1 (stereo unspecified)	-2	0	13	3	-7	-2
Cc1sc2nc(C(C)(C)C)oc(=O)c2c1C	0	0	3	7	-5	5
COc1ccc(-c2cc(=O)c3ccc(O)cc3o2)cc1OC	-1	0	1	9	-6	-2
O=C(Nc1nc(-c2cc(F)ccc2F)cs1)c1cccc(N2C(=O)CCC2=O)c1	3	4	17	-22	32*	-17
COc1ccc(C(C)(NC(C)=O)c2nc(/C=C/c3ccccc3)cs2)cc1 (stereo unspecified)	0	0	7	-11	32*	-7
